In ChEMBL document CHEMBL3739379, “Anti-Candida activity and cytotoxicity of a large library of new N-substituted-1,3-thiazolidin-4-one derivatives” (Eur J Med Chem, 2016):
Values after ≈ are worked out from the molar mass of the structure shown.

Experiments:
Format in all cases: functional
Enterobacter sp. = test: Antibacterial activity against Enterobacter sp. after 18 to 22 hrs by broth microdilution method
In short: (§1)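 Broth microdilution per NCCLS in Mueller-Hinton II broth; isolates subcultured for purity. Compounds dissolved in DMSO, serial dilutions 256 to 0.5 µg/mL; inoculum 10^5/mL. Controls: organism without compound, medium only. Incubation 18 to 22 h at 35 °C. MIC is the lowest concentration giving complete growth inhibition, read by unaided eye.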

Nakaseomyces glabratus = test: Antifungal activity against Candida glabrata clinical isolate after 24 hrs by sabouraud dextrose broth based microdilution method
In short: (§2)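 Clinical isolates identified by conventional methods and subcultured for purity. Broth microdilution per NCCLS in Sabouraud dextrose broth; compounds dissolved in DMSO and serially diluted; inoculum 10^3/mL. Controls: fungi without compound, medium only. Incubated 24 h at 37 °C. MIC is the lowest concentration with complete growth inhibition by unaided eye. Values are geometric means over isolates per species.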

Escherichia coli = test: Antibacterial activity against Escherichia coli at after 18 to 22 hrs by broth microdilution method; in short: as §1
Candida albicans = test: Antifungal activity against Candida albicans clinical isolate after 24 hrs by sabouraud dextrose broth based microdilution method; in short: as §2
Candida tropicalis = test: Antifungal activity against Candida tropicalis clinical isolate after 24 hrs by sabouraud dextrose broth based microdilution method; in short: as §2
Enterococcus faecalis = test: Antibacterial activity against […] faecalis after 18 to 22 hrs by broth microdilution method; in short: as §1
Candida parapsilosis = test: Antifungal activity against Candida parapsilosis clinical isolate after 24 hrs by sabouraud dextrose broth based microdilution method; conditions: Lodderomyces parapsilosis; in short: as §2
Staphylococcus warneri = test: Antibacterial activity against Staphylococcus warneri after 18 to 22 hrs by broth microdilution method; in short: as §1
Pichia kudriavzevii = test: Antifungal activity against Candida krusei clinical isolate after 24 hrs by sabouraud dextrose broth based microdilution method; in short: as §2
Staphylococcus aureus = test: Antibacterial activity against Staphylococcus aureus after 18 to 22 hrs by broth microdilution method; in short: as §1
Proteus mirabilis = test: Antibacterial activity against Proteus mirabilis after 18 to 22 hrs by broth microdilution method; in short: as §1
Klebsiella oxytoca = test: Antibacterial activity against Klebsiella oxytoca after 18 to 22 hrs by broth microdilution method; in short: as §1
[1] = tested on: Staphylococcus haemolyticus; test: Antibacterial activity against Staphylococcus haemolyticus after 18 to 22 hrs by broth microdilution method; in short: as §1
[Candida] sake = Antifungal activity against Candida sake clinical isolate after 24 hrs by sabouraud dextrose broth based microdilution method; conditions: Fermentozyma sake; in short: as §2

SMILES | MIC (Enterobacter sp.) [µg/mL] | MIC (Nakaseomyces glabratus) [µg/mL] | MIC (Escherichia coli) [µg/mL] | MIC (Candida albicans) [µg/mL] | MIC (Candida tropicalis) [µg/mL] | MIC (Enterococcus faecalis) [µg/mL] | MIC (Candida parapsilosis) [µg/mL] | MIC (Staphylococcus warneri) [µg/mL] | MIC (Pichia kudriavzevii) [µg/mL] | MIC (Staphylococcus aureus) [µg/mL] | MIC (Proteus mirabilis) [µg/mL] | MIC (Klebsiella oxytoca) [µg/mL] | MIC ([Candida] sake) [µg/mL] | MIC [1] [µg/mL]
CC1CCC(=N/N=C2\SCC(=O)N2Cc2cccc3ccccc23)CC1 (stereo not drawn) | > 256 | 16 (≈ 43.8 µM) | > 256 | 2 (≈ 5.47 µM) | 128 (≈ 350 µM) | > 256 | 8 (≈ 21.9 µM) | > 256 | 8 (≈ 21.9 µM) | > 256 | > 256 | > 256 | 4 (≈ 10.9 µM) | > 256
O=C1CS/C(=N\N=C2CCCC2)N1Cc1cccc2ccccc12 | > 256 | 16 (≈ 47.4 µM) | > 256 | 2 (≈ 5.93 µM) | 8 (≈ 23.7 µM) | > 256 | 128 (≈ 379 µM) | > 256 | 16 (≈ 47.4 µM) | > 256 | > 256 | > 256 | 256 (≈ 759 µM) | > 256
C/C(=N\N=C1/SCC(=O)N1Cc1cccc2ccccc12)c1ccccc1 | > 256 | 8 (≈ 21.4 µM) | > 256 | 2 (≈ 5.36 µM) | 2 (≈ 5.36 µM) | > 256 | 32 (≈ 85.7 µM) | > 256 | 32 (≈ 85.7 µM) | > 256 | > 256 | > 256 | 8 (≈ 21.4 µM) | > 256
CCC(CC)=N/N=C1\SCC(=O)N1Cc1ccc([N+](=O)[O-])cc1 | > 256 | 8 (≈ 23.9 µM) | > 256 | 2 (≈ 5.98 µM) | 8 (≈ 23.9 µM) | > 256 | 128 (≈ 383 µM) | > 256 | 32 (≈ 95.7 µM) | > 256 | > 256 | > 256 | 2 (≈ 5.98 µM) | > 256
CCCC/C(CC)=N/N=C1\SCC(=O)N1Cc1cccc2ccccc12 | > 256 | 8 (≈ 21.8 µM) | > 256 | 2 (≈ 5.44 µM) | 2 (≈ 5.44 µM) | > 256 | 16 (≈ 43.5 µM) | > 256 | 16 (≈ 43.5 µM) | > 256 | > 256 | > 256 | 2 (≈ 5.44 µM) | > 256

Further lines, with some results ahead:

MIC (Enterobacter sp.) [µg/mL] | MIC (Nakaseomyces glabratus) [µg/mL] | MIC (Escherichia coli) [µg/mL] | MIC (Candida albicans) [µg/mL] | MIC (Candida tropicalis) [µg/mL] | MIC (Enterococcus faecalis) [µg/mL] | MIC (Candida parapsilosis) [µg/mL] | MIC (Staphylococcus warneri) [µg/mL] | MIC (Pichia kudriavzevii) [µg/mL] | MIC (Staphylococcus aureus) [µg/mL] | MIC (Proteus mirabilis) [µg/mL] | MIC (Klebsiella oxytoca) [µg/mL] | MIC ([Candida] sake) [µg/mL] | SMILES | MIC [1] [µg/mL]
> 256 | 8 (≈ 20.8 µM) | > 256 | 4 (≈ 10.4 µM) | 2 (≈ 5.2 µM) | > 256 | 16 (≈ 41.6 µM) | > 256 | 16 (≈ 41.6 µM) | > 256 | > 256 | > 256 | 2 (≈ 5.2 µM) | CC1CCCC/C1=N\N=C1/SCC(=O)N1CN1C(=O)c2ccccc2C1=O (stereo not drawn) | > 256
> 256 | 2 (≈ 5.31 µM) | > 256 | 4 (≈ 10.6 µM) | 128 (≈ 340 µM) | > 256 | 256 (≈ 680 µM) | > 256 | 128 (≈ 340 µM) | > 256 | > 256 | > 256 | 256 (≈ 680 µM) | CCCCCC/C(C)=N/N=C1\SCC(=O)N1Cc1ccc([N+](=O)[O-])cc1 | > 256
> 256 | 2 (≈ 5.34 µM) | > 256 | 2 (≈ 5.34 µM) | 2 (≈ 5.34 µM) | > 256 | 2 (≈ 5.34 µM) | > 256 | 2 (≈ 5.34 µM) | > 256 | > 256 | > 256 | 2 (≈ 5.34 µM) | C/C(=N\N=C1/SCC(=O)N1Cc1cccc2ccccc12)c1ccccn1 | > 256
> 256 | 2 (≈ 6.15 µM) | > 256 | 2 (≈ 6.15 µM) | 128 (≈ 393 µM) | > 256 | 2 (≈ 6.15 µM) | > 256 | 2 (≈ 6.15 µM) | > 256 | > 256 | > 256 | 2 (≈ 6.15 µM) | CC/C(C)=N/N=C1\SCC(=O)N1Cc1cccc2ccccc12 | > 256
> 256 | 32 (≈ 80.3 µM) | > 256 | 256 (≈ 643 µM) | 16 (≈ 40.2 µM) | > 256 | 16 (≈ 40.2 µM) | > 256 | 8 (≈ 20.1 µM) | > 256 | > 256 | > 256 | 16 (≈ 40.2 µM) | O=C1CS/C(=N\N=C\c2ccc3c(c2)OCO3)N1Cc1ccc([N+](=O)[O-])cc1 | > 256
> 256 | 2 (≈ 5.89 µM) | > 256 | 2 (≈ 5.89 µM) | 64 (≈ 189 µM) | > 256 | 2 (≈ 5.89 µM) | > 256 | 2 (≈ 5.89 µM) | > 256 | > 256 | > 256 | 16 (≈ 47.1 µM) | CCC/C(C)=N/N=C1\SCC(=O)N1Cc1cccc2ccccc12 | > 256
> 256 | 8 (≈ 21.7 µM) | > 256 | 2 (≈ 5.43 µM) | 8 (≈ 21.7 µM) | > 256 | 2 (≈ 5.43 µM) | > 256 | 4 (≈ 10.9 µM) | > 256 | > 256 | > 256 | 2 (≈ 5.43 µM) | O=C1c2ccccc2C(=O)N1CN1C(=O)CS/C1=N\N=C\c1ccco1 | > 256
